Experimental data from PubChem BioAssay AID2465 (Broad Institute, 2010).
The campaign covered roughly 24,000 compounds. Fewer than 10 were called active. No stated cut-off is given here; in the data, active means caspase activation above about 5.9%; inconclusive means no clear call, values can overlap the other calls; inactive means below about 2.2%. A selection follows.

Test: Bcl2-A1 antagonists releasing BIM, apoptosis – cell-based, luminescence, HTS, two replicates, primary screen (AID 2465)
Settings: MEF A1-2A-BIM cells, caspase-Glo luminescence, 3 h; hits give high values; percent of clofoctol response, DMSO zero; concentration not given here
Procedure, shortened: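 Test system – A1-2A-BIM-expressing MEF cells · Input – 2500 cells/well · Medium – RPMI-1640 growth medium with 10% FBS · Compound dosing – 50 nL pinned compound · Timing – 3 h compound exposure at 37 °C · Technique – Caspase-Glo luminescence (DEVD substrate) · Evaluation – Caspase-3/7 activity from luminescence increase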
In the case of `Cc1ccc(S(=O)(=O)N(C)C[C@@H]2Oc3ccc(NC(=O)Cc4cn(C)c5ccccc45)cc3C(=O)N([C@@H](C)CO)C[C@@H]2C)cc1`, the caspase activation is reported as 0.187% (inactive). In the case of `Cc1noc(C)c1S(=O)(=O)Nc1ccc2c(c1)CC(=O)N([C@@H](C)CO)C[C@H](C)[C@H](CN(C)C(=O)Nc1cccc3ccccc13)O2`, the caspase activation is reported as 0.254% (inactive). In the case of `O=C(CCCCCCC(=O)Nc1ccccc1O)N/N=C/c1ccc(CO)o1`, the caspase activation is reported as -0.255% (inactive). For `COC(=O)CCCCCCC(=O)N/N=C/c1ccc2ccccc2c1O`, the caspase activation was -1.41% (inactive). For `COc1ccc(NC(=O)N(C)C[C@H]2OCCCC[C@@H](C)Oc3ccc(NC(=O)NC4CCCCC4)cc3C(=O)N([C@@H](C)CO)C[C@H]2C)cc1`, the caspase activation was 0.476% (inactive). In the case of `C[C@@H]1CN([C@@H](C)CO)C(=O)c2cc(NS(=O)(=O)c3cn(C)cn3)ccc2O[C@@H]1CN(C)Cc1ccc(C(=O)Nc2ccccc2N)cc1`, the caspase activation is reported as 0.311% (inactive). In the case of `C[C@H]1CN([C@@H](C)CO)C(=O)c2cc(NC(=O)C3CCCCC3)ccc2O[C@H]1CN(C)C(=O)Nc1ccccc1`, the caspase activation is reported as 0.892% (inactive). In the case of `C[C@@H]1CCCCO[C@@H](CN(C)Cc2ccc(C(=O)O)cc2)[C@@H](C)CN([C@@H](C)CO)C(=O)c2cc(NC(=O)Nc3ccc(C(F)(F)F)cc3)ccc2O1`, the caspase activation is reported as 0.286% (inactive). In the case of `COc1ccc(NC(=O)Nc2ccc3c(c2)C(=O)N([C@@H](C)CO)C[C@@H](C)[C@@H](CN(C)Cc2ccncc2)OCCCC[C@@H](C)O3)cc1`, the caspase activation is reported as -1.58% (inactive). In the case of `C[C@@H]1CN([C@H](C)CO)C(=O)Cc2cc(NC(=O)CCC(F)(F)F)ccc2O[C@@H]1CN(C)Cc1ccncc1`, the caspase activation is reported as 0.918% (inactive). For `COc1ccc(NC(=O)N(C)C[C@H]2OCCCC[C@@H](C)Oc3ccc(NC(=O)c4ccncc4)cc3C(=O)N([C@@H](C)CO)C[C@H]2C)cc1`, the caspase activation was -1.47% (inactive). With `COc1ccc(C(=O)Nc2cccc(-n3cc(C(=O)NO)nn3)c2)cc1` the caspase activation was -0.373% (inactive). With `COc1ccc(S(=O)(=O)Nc2ccc3c(c2)C(=O)N([C@@H](C)CO)C[C@H](C)[C@H](CN(C)S(=O)(=O)c2ccc(F)cc2)OCCCC[C@@H](C)O3)cc1` the caspase activation was 0.149% (inactive). In the case of `C[C@H]1CN([C@@H](C)CO)C(=O)CCCn2cc(nn2)CO[C@@H]1CN(C)S(=O)(=O)c1cccc(C#N)c1`, the caspase activation is reported as 0.238% (inactive). In the case of `Cc1noc(C)c1S(=O)(=O)N(C)C[C@@H]1Oc2ccc(NC(=O)Cn3cnnn3)cc2CC(=O)N([C@@H](C)CO)C[C@H]1C`, the caspase activation is reported as -0.944% (inactive). With `C[C@@H]1CN([C@@H](C)CO)C(=O)Cc2cc(NC(=O)CCCCCC(=O)Nc3ccccc3N)ccc2O[C@@H]1CN(C)C(=O)NC1CCCCC1` the caspase activation was 0.875% (inactive). In the case of `C[C@H]1CN([C@@H](C)CO)C(=O)Cc2cc(NS(=O)(=O)c3ccccc3)ccc2O[C@H]1CN(C)Cc1ccc(C(=O)Nc2ccccc2N)cc1`, the caspase activation is reported as 0.839% (inactive). With `COc1ccc(CN(C)C[C@H]2OCCCC[C@H](C)Oc3ccc(NC(=O)NC4CCCCC4)cc3C(=O)N([C@@H](C)CO)C[C@@H]2C)cc1` the caspase activation was 2.09% (inactive). In the case of `CN(C)c1ccc(/C=N/NC(=O)c2cccc(C(=O)NO)c2)cc1`, the caspase activation is reported as -7.51% (inactive). With `C[C@@H]1CN([C@@H](C)CO)C(=O)c2cc(NC(=O)Nc3ccc4c(c3)OCO4)ccc2O[C@@H](C)CCCCO[C@@H]1CN(C)S(=O)(=O)c1cccs1` the caspase activation was 0.598% (inactive). In the case of `COc1ccc(CN(C)C[C@H]2OCCCC[C@H](C)Oc3ccc(NC(=O)c4ccccc4)cc3C(=O)N([C@@H](C)CO)C[C@@H]2C)cc1`, the caspase activation is reported as 2.67% (inactive). For `O=C(NO)c1cccc(C(=O)N/N=C/c2cc(Br)c(O)c(Br)c2)c1`, the caspase activation was 0.169% (inactive). In the case of `CC(C)NC(=O)N(C)C[C@H]1Oc2ccc(NC(=O)CCCCCC(=O)Nc3ccccc3N)cc2CC(=O)N([C@@H](C)CO)C[C@H]1C`, the caspase activation is reported as 0.899% (inactive). With `Cc1noc(C)c1S(=O)(=O)N(C)C[C@H]1OCc2cn(nn2)CCCC(=O)N([C@H](C)CO)C[C@H]1C` the caspase activation was -0.756% (inactive). In the case of `C[C@H]1CCCCO[C@@H](CN(C)C(=O)Nc2ccccc2)[C@@H](C)CN([C@@H](C)CO)C(=O)c2cc(NC(=O)Nc3ccc(F)cc3)ccc2O1`, the caspase activation is reported as -0.917% (inactive). With `Cc1ccc(S(=O)(=O)Nc2ccc3c(c2)C(=O)N([C@H](C)CO)C[C@H](C)[C@@H](CN(C)Cc2ccccc2)OCCCC[C@H](C)O3)cc1` the caspase activation was -0.556% (inactive). With `C[C@H](CO)N1C[C@H](C)[C@@H](CN(C)Cc2ccc(C(=O)O)cc2)Oc2ccc(NS(=O)(=O)c3cn(C)cn3)cc2CC1=O` the caspase activation was -0.273% (inactive). For `C[C@@H]1CCCCO[C@@H](CN(C)C(=O)Nc2cccc3ccccc23)[C@H](C)CN([C@H](C)CO)C(=O)c2cc(NS(C)(=O)=O)ccc2O1`, the caspase activation was -0.00967% (inactive). With `Cc1noc(C)c1NC(=O)Nc1ccc2c(c1)C(=O)N([C@H](C)CO)C[C@@H](C)[C@@H](CN(C)Cc1ccncc1)OCCCC[C@H](C)O2` the caspase activation was -0.749% (inactive). For `C[C@@H]1CN([C@@H](C)CO)C(=O)c2cc(NC(=O)Cc3ccccc3)ccc2O[C@@H]1CN(C)CC1CCCCC1`, the caspase activation was 0.64% (inactive). With `Cc1noc(C)c1NC(=O)Nc1ccc2c(c1)C(=O)N([C@@H](C)CO)C[C@@H](C)[C@H](CN(C)C(=O)NC(C)C)O2` the caspase activation was 0.213% (inactive). In the case of `C[C@@H]1CN([C@H](C)CO)C(=O)c2cc(NC(=O)CCCCCC(=O)Nc3ccccc3N)ccc2O[C@H]1CN(C)Cc1ccncc1`, the caspase activation is reported as 0.61% (inactive). In the case of `C[C@@H]1CCCCO[C@H](CN(C)CC2CC2)[C@@H](C)CN([C@H](C)CO)C(=O)c2cc(NC(=O)Nc3ccc(F)cc3)ccc2O1`, the caspase activation is reported as -0.194% (inactive). In the case of `COc1ccc(S(=O)(=O)N(C)C[C@@H]2Oc3c(NC(=O)NC(C)C)cccc3C(=O)N([C@@H](C)CO)C[C@@H]2C)cc1`, the caspase activation is reported as -0.3% (inactive). With `O=C(CCCCC(=O)N/N=C/c1ccc(-n2ccnc2)cc1)NO` the caspase activation was 1.09% (inactive). With `C[C@H](CO)N1C[C@H](C)[C@H](CN(C)C(=O)c2ccccc2)OCCCC[C@H](C)Oc2ccc(N(C)C)cc2C1=O` the caspase activation was -1.45% (inactive). With `CC(C)NC(=O)Nc1ccc2c(c1)C(=O)N([C@H](C)CO)C[C@H](C)[C@@H](CN(C)S(=O)(=O)c1ccc(F)cc1)OCCCC[C@H](C)O2` the caspase activation was 1.08% (inactive). For `COc1ccc(S(=O)(=O)N(C)C[C@@H]2OCCCC[C@@H](C)Oc3ccc(NC(=O)c4ccccc4)cc3C(=O)N([C@@H](C)CO)C[C@H]2C)cc1`, the caspase activation was 1.47% (inactive). In the case of `C[C@@H]1CCCCO[C@H](CN(C)C(=O)Nc2ccc(C(F)(F)F)cc2)[C@@H](C)CN([C@@H](C)CO)C(=O)c2cc(NS(=O)(=O)c3cccs3)ccc2O1`, the caspase activation is reported as -0.547% (inactive). With `CCOc1cccc(/C=N/NC(=O)CCCCCC(=O)Nc2ccccc2O)c1OCC` the caspase activation was -0.952% (inactive). For `C[C@@H]1CN([C@@H](C)CO)C(=O)c2cc(NC(=O)Nc3ccc(C(F)(F)F)cc3)ccc2O[C@@H](C)CCCCO[C@H]1CN(C)C(=O)CCCN(C)C`, the caspase activation was 0.263% (inactive). In the case of `Cc1noc(C)c1NC(=O)N(C)C[C@@H]1Oc2ccc(NS(=O)(=O)c3ccc(F)cc3)cc2CC(=O)N([C@@H](C)CO)C[C@H]1C`, the caspase activation is reported as -0.135% (inactive). In the case of `COc1ccc(S(=O)(=O)Nc2ccc3c(c2)CC(=O)N([C@H](C)CO)C[C@H](C)[C@@H](CN(C)C(=O)NC(C)C)O3)cc1`, the caspase activation is reported as 0.0847% (inactive). With `C[C@H](CO)N1C[C@H](C)[C@@H](CN(C)S(C)(=O)=O)OCCCC[C@H](C)Oc2ccc(NC(=O)Nc3ccc(C(F)(F)F)cc3)cc2C1=O` the caspase activation was -0.463% (inactive). In the case of `C[C@H]1CCCCO[C@H](CN(C)S(C)(=O)=O)[C@@H](C)CN([C@@H](C)CO)C(=O)c2cc(NC(=O)C3CCCCC3)ccc2O1`, the caspase activation is reported as -0.127% (inactive). For `C[C@@H]1CN([C@@H](C)CO)C(=O)c2cc(NC(=O)NC3CCCCC3)ccc2O[C@@H](C)CCCCO[C@H]1CN(C)Cc1ccccc1`, the caspase activation was 1.95% (inactive). With `C[C@@H]1CCCCO[C@@H](CN(C)C(=O)Nc2cccc3ccccc23)[C@H](C)CN([C@H](C)CO)C(=O)c2cc(NC(=O)NC3CCCCC3)ccc2O1` the caspase activation was -0.528% (inactive). With `COc1ccc(NC(=O)N(C)C[C@H]2OCCCC[C@H](C)Oc3ccc(NC(=O)c4ccncc4)cc3C(=O)N([C@H](C)CO)C[C@@H]2C)cc1` the caspase activation was -1.84% (inactive). In the case of `COc1ccc(S(=O)(=O)Nc2cccc3c2O[C@@H](CN(C)C(=O)NC(C)C)[C@H](C)CN([C@@H](C)CO)C3=O)cc1`, the caspase activation is reported as 0.104% (inactive). In the case of `COc1ccc(CN(C)C[C@H]2Oc3ccc(NS(=O)(=O)c4c(C)noc4C)cc3CC(=O)N([C@H](C)CO)C[C@H]2C)cc1`, the caspase activation is reported as -1.02% (inactive). With `C[C@H]1CCCCO[C@H](CN(C)C(=O)Nc2ccccc2)[C@@H](C)CN([C@@H](C)CO)C(=O)c2cc(NC(=O)c3ccncc3)ccc2O1` the caspase activation was 0.525% (inactive). For `Cc1ccc(S(=O)(=O)Nc2ccc3c(c2)C(=O)N([C@@H](C)CO)C[C@H](C)[C@@H](CN(C)C(=O)Cc2ccccc2)OCCCC[C@H](C)O3)cc1`, the caspase activation was -0.949% (inactive). In the case of `C[C@@H]1CN([C@H](C)CO)C(=O)c2cccc(NC(=O)Nc3ccccc3)c2O[C@H]1CN(C)S(C)(=O)=O`, the caspase activation is reported as -0.29% (inactive). With `Cc1ccccc1CN(C)C[C@H]1OCc2cn(nn2)CCCC(=O)N([C@@H](C)CO)C[C@H]1C` the caspase activation was -0.00464% (inactive). With `C[C@H](CO)N1C[C@H](C)[C@@H](CN(C)S(=O)(=O)c2cccs2)OCCCC[C@H](C)Oc2ccc(NS(=O)(=O)c3ccccc3)cc2C1=O` the caspase activation was 0.384% (inactive).
